Screen size: about 360,000 compounds; about 5,400 (1.5%) were called active. This excerpt belongs to a sample that is enriched for actives. Values without a mark were called inactive.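 Rule for the calls: active = inhibition above a per-plate cutoff, the mean inhibition of test compounds on that plate plus 3 SD (cut at about 49% in these data); inactive = the rest.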
Molecular target: Trace amine-associated receptor 1 (Homo sapiens) (UniProt Q96RJ0)
Assay: blockers of beta-PEA-driven TAAR1 calcium signal – Fluo-8 calcium fluorescence, CHO RD-HGA16 cells, primary screen (AID 624466);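 note: 0% = DMSO plus EC80 beta-PEA response and 100% = DMSO alone without agonist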
Conditions: CHO RD-HGA16 TAAR1, Fluo-8 calcium fluorescence, antagonist; at 3 µM; hits give high values
Summary of the method: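 Material: CHO RD-HGA16 cells bearing hTAAR1; compound dosing: one-point dosing, 3 µM nominal final; schedule: dye loading 75 min at 37 °C, then 30 min room temperature; measured by: calcium fluorescence with Fluo-8; control set: vehicle and agonist controls; replication: n of 1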

Trace amine-associated receptor 1 (Homo sapiens), sequence (Q96RJ0 whole entry, looked up): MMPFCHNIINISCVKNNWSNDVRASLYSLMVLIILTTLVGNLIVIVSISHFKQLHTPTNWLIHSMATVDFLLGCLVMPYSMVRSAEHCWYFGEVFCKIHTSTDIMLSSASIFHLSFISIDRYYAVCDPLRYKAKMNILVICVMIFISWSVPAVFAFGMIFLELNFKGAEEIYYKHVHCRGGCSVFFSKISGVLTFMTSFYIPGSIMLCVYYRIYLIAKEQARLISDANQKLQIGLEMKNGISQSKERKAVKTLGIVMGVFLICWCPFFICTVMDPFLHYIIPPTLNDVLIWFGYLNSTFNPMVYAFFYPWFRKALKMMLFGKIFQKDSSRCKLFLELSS

Row | Compound | inhibition
1 | CCOC(=O)[C@]12CCCC=C1N(CCC1=CCCCC1)C(=O)[C@H](CC(=O)NCCCCc1ccccc1)C2 | -5.96%
2 | COCCn1c(=NC(=O)c2ccccc2[N+](=O)[O-])sc2cc(S(C)(=O)=O)ccc21 | -0.74%
3 | CN(Cc1ccccc1)C(=O)[C@@H]1CCCN1C(=O)[C@@H]1CCCN1C(=O)c1c(F)cccc1F | -1.21%
4 | Cc1ccc2cccc(OCCCOc3ccccc3CO)c2n1 | 49.6% (active)
5 | Cc1ccc(-c2cc(C(=O)NN)n[nH]2)o1 | 2.39%
6 | COc1cc(OC)cc(-c2c(C#Cc3ccsc3)c3cc(-c4ccc(OC)cc4F)ccc3n2C)c1 | 10.3%
7 | COc1ccccc1NS(=O)(=O)c1ccc(C(=O)N2CCN(c3ccccc3O)CC2)cc1 | 58.1% (active)
8 | COc1cccc(CCNC(=O)COc2cccc3c2OC(C)(C)C3)c1 | 3.3%
9 | Nc1[nH]c(C(=O)c2ccc(Br)cc2)c(-c2ccc3c(c2)OCO3)c1C(=O)NCCc1c[nH]c2ccccc12 | -6.65%
10 | O=C(CC[C@H]1O[C@@H](n2ccc(=O)[nH]c2=O)[C@H](O)[C@@H]1O)N[C@H](Cc1ccccc1)C(=O)NCCCN1CCCC1=O | -13.5%
11 | COC(=O)C1=C(C)N(Cc2ccc(C(F)(F)F)cc2)C(=NCc2ccc(C(F)(F)F)cc2)NC1c1cccc(Cl)c1 (stereo not given) | 12.3%
12 | Cc1cc(C)c(S(=O)(=O)NN=C2c3ccccc3[C@H]3Cc4csc[n+]4[C@@H]23)c(C)c1 | 6.84%
13 | Cc1ccc(N(C(=O)CC2NC(=O)NC2=O)C2(C(=O)NC3CCCC3)CCCCC2)cc1 (stereo not given) | -7.81%
14 | COc1ccc(Cl)cc1N(CC(=O)N/N=C/c1ccc(OCC(N)=O)cc1)S(C)(=O)=O | 6.35%
15 | CC(C)N(Cc1ccccc1)C(=O)COC(=O)c1cnccn1 | -3.08%
16 | CCOc1ccc(C(=O)NC(=S)Nc2ccc(NC(=O)C(C)C)cc2)cc1[N+](=O)[O-] | 38.4%
17 | CC(C)(C)n1nc(C2CC2)c(Br)c1NC(=O)c1ccccc1F | -16.1%
18 | CCC1(C)COC(c2ccc(OC)c(OC)c2)OC1 (stereo not given) | -18.6%
19 | OC(CNCCc1ccc(Cl)cc1Cl)COc1ccccc1 (stereo not given) | 52.8% (active)
20 | CCCCn1nnnc1C1(C)CCC(=O)N1Cc1ccc(OC)c(OC)c1 (stereo not given) | -1.16%
21 | COc1ccc(NS(=O)(=O)c2ccc(Oc3c(C#N)cccc3C#N)cc2)cc1 | 38.8%
22 | NS(=O)(=O)c1ccc(CNC(=S)NC(=O)c2ccco2)cc1 | 6.18%
23 | O=C(Nn1c(-c2ccc(Cl)cc2)nc2ccccc2c1=O)c1cccnc1Cl | 15.6%
24 | CCCCCCCCN1C(=O)[C@@H](CC(=O)NCc2ccc(C)o2)C[C@@]2(C(=O)OC)C1=C[C@H](C(C)(C)C)O[C@@H]2C | -36.1%
25 | O=C(CCl)Nc1ccc(Sc2ccc(NC(=O)CCl)cc2)cc1 | 21.9%
26 | CCC(c1nnnn1Cc1ccco1)N(Cc1cc2cc(OC)ccc2[nH]c1=O)C1CCCCC1 (stereo not given) | -35.8%
27 | O=C(Oc1ccc(-c2nnco2)cc1)c1ccc(F)c(S(=O)(=O)N2CCOCC2)c1 | 84.1% (active)
28 | CCOc1ncccc1C(=O)OCC(=O)Nc1cccc(S(=O)(=O)N2CCCCCC2)c1 | 63.8% (active)

Row | Compound | inhibition
29 | Cc1ccc([C@@H]2CC=C(C(=O)O)[C@H](c3cccc(Cl)c3)N2S(=O)(=O)c2ccc(C)cc2)cc1 | 29.7%
30 | CCCNC(=O)C1(C)CCCN(Cc2c(C)nn(-c3ccccc3)c2C)C1 (stereo not given) | 5.37%
31 | CCCCc1c(-c2ccc(Br)cc2)ncn1CCc1ccccc1OC | 28.2%
32 | O=C(NCc1ccc2c(c1)OCO2)c1c(-c2ccsc2)sc2ccccc12 | 77.1% (active)
33 | O=C(Nc1ccc(S(=O)(=O)N2CCOCC2)cc1)C1CCN(S(=O)(=O)c2ccc(Cl)cc2)CC1 | 8.67%
34 | COc1ccc(OC)c(CNC(=O)c2cc(=O)[nH]c3ccc(S(=O)(=O)N4CCCC4)cc23)c1 | -12.7%
35 | CCC(c1nnnn1Cc1ccco1)N(CCc1ccccc1)Cc1cc2cccc(C)c2[nH]c1=O (stereo not given) | -1.4%
36 | Cc1ccc2nc(SCC(=O)Nc3cccc4ccccc34)nc(=O)n2c1 | -20.9%
37 | COc1ccc(C(=O)Nc2cccc(/C=C(/CCC(=O)O)c3nc4ccccc4s3)c2)cc1 | 57.2% (active)
38 | CN(C(=O)CN(CCO)CC(=O)N(C)C(C)(C)Cc1ccccc1)C(C)(C)Cc1ccccc1 | 86.5% (active)
39 | Cc1cccc(OCC(O)Cn2c(=N)n(CCN3CCOCC3)c3ccccc32)c1 (stereo not given) | -7.65%
40 | COc1cccc(Cn2cc(/C=N/NC(=O)c3cc(O)cc(O)c3)c3ccccc32)c1 | -11.8%
41 | CCOc1ccc(NC(=O)[C@H](C)NC(=O)C2CC(=O)N(c3ccc(OC)cc3)C2)cc1 (stereo not given in full) | -34.6%
42 | COc1ccc(CNC(=O)COc2cccnc2[N+](=O)[O-])cc1 | -4.68%
43 | CN(C)S(=O)(=O)N1CCC(Oc2cccc(C(=O)NCCCC3CCCC3)c2)CC1 | 61.1% (active)
44 | CC(=O)OCC1(O)CC23CCC4c5ccoc5CCC4(C)C2CCC1C3 (stereo not given) | 13.6%
45 | CCC(C(=O)Nc1c(C)cccc1C)n1c(-c2cc(C)cs2)nc2ccccc21 (stereo not given) | -17.6%
46 | O=C1NC[C@H](CCCCN2C[C@H](Cc3ccc(O)cc3)N(CC3CCCCC3)C(=O)C2=O)N(CCc2ccccc2)C1=O | 7.35%
47 | C[C@@H]1CC2=C(C(=O)OC(C)(C)O2)[C@@H](C2CC2)O1 | -2.56%
48 | O=C(COC(=O)c1ncc(Cl)c(Cl)c1Cl)NC1CCS(=O)(=O)C1 (stereo not given) | -31.4%
49 | C=CCn1c(SCc2c(C(=O)OC)sc(N)c2C(=O)OC)nnc1-c1ccc(Cl)cc1 | 34.7%
50 | COc1ccccc1C(=O)Nc1ccc(Nc2ccccc2)cc1 | 1.01%
51 | Cc1cc(C)c([N+](=O)[O-])cc1-c1ccc(/C=N/NC(=O)c2nonc2N)o1 | 52% (active)
52 | COc1ccc(-c2ccc(CN3C(CC(C)C)C(=O)N(Cc4cn(CC5CCCCC5)nn4)CCS3(=O)=O)cc2)cn1 (stereo not given) | -9.27%
53 | CCC(C)c1ccc(NC(=O)COC(=O)C2CCCC2)cc1 (stereo not given) | 5.25%
54 | NC(=O)C1=C[C@H](c2csc3ccccc23)C[C@H](OCc2ccc(CO)cc2)O1 | 49.7% (active)
55 | CO[C@@H]1CN(C)C(=O)c2cc(NC(=O)Nc3cc(F)ccc3F)ccc2OC[C@H](C)N(C(=O)c2ccccn2)C[C@@H]1C | -23.9%

Reference: PubChem BioAssay AID624466 (The Scripps Research Institute Molecular Screening Center, 2012)
